Measured values reported in ChEMBL document CHEMBL4152337, “Novel indolo-sophoridinic scaffold as Topo I inhibitors: Design, synthesis and biological evaluation as anticancer agents” (Eur J Med Chem, 2018).
Activity calls are given as the source filed them. The calls are words filed in the database; no cut-off is given here.

Experiments:
CNE-2 = test: Cytotoxicity against human CNE2 cells assessed as reduction in cell viability after 48 hrs by MTT assay; type: functional, cell-based; settings: CNE-2, 48 h
How it was run: (§1)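 Cells at 3–4 × 10⁴/mL in DMEM + 10% FBS, pre-incubated 24 h in 5% CO₂. Then exposed 48 h to serial dilutions at 1, 5, 10, 20 and 50 µM; final DMSO <0.1%. MTT (5 mg/mL solution) added for 4 h at 37 °C, supernatant removed, formazan dissolved in DMSO, colorimetric read-out.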

HepG2 [1] = test: Cytotoxicity against human HepG2 cells assessed as reduction in cell viability after 48 hrs by MTT assay; type: functional, cell-based; settings: HepG2, 48 h; how it was run: as §1
A549 = test: Cytotoxicity against human A549 cells assessed as reduction in cell viability after 48 hrs by MTT assay; type: functional, cell-based; settings: A549, 48 h; how it was run: as §1
HepG2 [2] = test: Antitumor activity against human HepG2 cells xenografted in BALB/C nude mouse assessed as tumor weight at 40 mg/kg, ip treated twice per week for 25 days (reference value: 0.84 +/- 0.09 g); type: functional
How it was run: (§2)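 Female BALB/c nude mice, 5–6 weeks old, with subcutaneous flank xenografts of 8 × 10⁶ HepG2 cells. Randomized when tumors reached ~150–200 mm³. Dosed ip twice weekly for 25 days at 40 mg/kg; vehicle was saline with 10% DMSO (n = 6 vehicle, n = 5 per treated group). Caliper measurements every other day, volume = 0.5 × L × W². Tumors excised and weighed at end. Mean ± SD; t-test versus vehicle.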

HepG2 [3] = test: Antitumor activity against human HepG2 cells xenografted in BALB/C nude mouse assessed as tumor growth at 40 mg/kg, ip treated twice per week for 25 days relative to control; type: functional; how it was run: as §2
HepG2 [4] = test: Antitumor activity against human HepG2 cells xenografted in BALB/C nude mouse assessed as tumor volume at 40 mg/kg, ip treated twice per week for 25 days (reference value: 1185.78 +/- 137.44 mm3); type: functional
HepG2 [5] = test: Cell cycle arrest in human HepG2 cells accumulation at G1 phase at 2 to 6 mM after 24 hrs by propidium iodide staining-based flow cytometric analysis; type: functional
How it was run: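 HepG2 cells were seeded at 2 × 10⁵ per well in DMEM with 10% FBS and treated at three concentrations (2, 4, 6) for 24 h. Cells were fixed in cold 75% ethanol at 4 °C overnight, washed in PBS, then given RNase at 37 °C for 30 min and propidium iodide in the dark for 30 min. Read by flow cytometry; mean SD; three independent experiments.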

[6] = target: T1, DNA topoisomerase 1 (Homo sapiens) (UniProt P11387); test: Inhibition of recombinant human topoisomerase-1-mediated relaxation of supercoiled pBR322 DNA at 500 uM after 30 mins by ethidium bromide staining based assay
T1 sequence (whole entry): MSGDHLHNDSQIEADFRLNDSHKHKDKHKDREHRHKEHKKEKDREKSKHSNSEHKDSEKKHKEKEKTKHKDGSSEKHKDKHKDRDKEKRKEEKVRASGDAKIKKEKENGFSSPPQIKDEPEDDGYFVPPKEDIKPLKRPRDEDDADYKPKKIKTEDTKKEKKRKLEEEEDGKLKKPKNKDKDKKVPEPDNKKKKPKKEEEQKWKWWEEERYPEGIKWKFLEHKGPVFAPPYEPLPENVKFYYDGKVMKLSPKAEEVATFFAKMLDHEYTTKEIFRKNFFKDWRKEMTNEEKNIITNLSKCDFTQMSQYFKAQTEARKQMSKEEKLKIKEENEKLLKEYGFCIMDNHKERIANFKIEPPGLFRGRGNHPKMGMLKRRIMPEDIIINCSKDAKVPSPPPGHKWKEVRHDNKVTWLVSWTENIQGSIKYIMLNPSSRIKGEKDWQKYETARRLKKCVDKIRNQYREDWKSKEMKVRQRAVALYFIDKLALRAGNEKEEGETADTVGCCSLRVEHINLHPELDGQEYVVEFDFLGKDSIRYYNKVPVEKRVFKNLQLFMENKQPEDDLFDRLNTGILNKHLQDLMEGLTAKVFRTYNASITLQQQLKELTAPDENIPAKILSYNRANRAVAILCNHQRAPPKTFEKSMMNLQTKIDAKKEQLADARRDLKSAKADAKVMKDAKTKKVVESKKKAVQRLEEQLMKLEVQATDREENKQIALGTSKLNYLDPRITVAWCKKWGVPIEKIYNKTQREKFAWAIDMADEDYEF
How it was run: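 Reactions stopped with loading buffer containing 0.5% SDS, bromophenol blue and 15% glycerol. Products run on a horizontal 0.8% agarose gel in 1× TAE at 4 V/cm for 40 min at room temperature. Gel stained with ethidium bromide and imaged.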

Structure (SMILES) | IC50 (CNE-2) | IC50 (HepG2 [1]) | IC50 (A549) | Activity (HepG2 [2]) | T/C (HepG2 [3]) | Activity (HepG2 [4]) | Activity (HepG2 [5]) | inhibition [6]
COC(=O)CCC[C@@H]1[C@H]2CCCN3CCC[C@H](CN1Cc1cn(Cc4ccc(Br)cc4)c4ccccc14)[C@@H]23 | 4.3 µM | 4.8 µM | 3.5 µM | – | – | – | – | –
O=C1CCC[C@@H]2[C@H]3CCCN4CCC[C@H](CN12)[C@@H]34 [SOPHORIDINE] | 5380 µM | – | 5840 µM | 0.97 g | 93.38% | 1204.27 mm3 | Active | –
COC(=O)CCC[C@@H]1[C@H]2CCCN3CCC[C@H](CN1Cc1c[nH]c4ccc(C#N)cc14)[C@@H]23 | 15.3 µM | > 50 µM | > 50 µM | – | – | – | – | –
COC(=O)CCC[C@@H]1[C@H]2CCCN3CCC[C@H](CN1Cc1cn(Cc4ccc(C(F)(F)F)cc4)c4ccc(F)cc14)[C@@H]23 | 6.9 µM | 7.7 µM | 12.8 µM | – | – | – | – | –
COC(=O)CCC[C@@H]1[C@H]2CCCN3CCC[C@H](CN1Cc1c[nH]c4ccc(C)cc14)[C@@H]23 | 49.4 µM | 23.8 µM | > 50 µM | – | – | – | – | –
COC(=O)CCC[C@@H]1[C@H]2CCCN3CCC[C@H](CN1Cc1cn(Cc4ccc(F)cc4)c4ccccc14)[C@@H]23 | 3.5 µM | 8.6 µM | 29.6 µM | – | – | – | – | –
COC(=O)CCC[C@@H]1[C@H]2CCCN3CCC[C@H](CN1Cc1cn(Cc4ccc5ccccc5c4)c4ccccc14)[C@@H]23 | 7.8 µM | 8.6 µM | 24 µM | – | – | – | – | Active
COC(=O)CCC[C@@H]1[C@H]2CCCN3CCC[C@H](CN1Cc1cn(Cc4ccc(Cl)cc4)c4ccc(F)cc14)[C@@H]23 | 6.1 µM | 7.3 µM | 10.6 µM | – | – | – | – | –
COC(=O)CCC[C@@H]1[C@H]2CCCN3CCC[C@H](CN1Cc1c[nH]c4cccc(F)c14)[C@@H]23 | > 50 µM | > 50 µM | > 50 µM | – | – | – | – | –
OCCCC[C@@H]1[C@H]2CCCN3CCC[C@H](CN1Cc1c[nH]c4ccccc14)[C@@H]23 | > 50 µM | > 50 µM | > 50 µM | – | – | – | – | –
COC(=O)CCC[C@@H]1[C@H]2CCCN3CCC[C@H](CN1Cc1c[nH]c4cc(F)ccc14)[C@@H]23 | 17.1 µM | > 50 µM | > 50 µM | – | – | – | – | –
COC(=O)CCC[C@@H]1[C@H]2CCCN3CCC[C@H](CN1Cc1c[nH]c4ccc([N+](=O)[O-])cc14)[C@@H]23 | > 50 µM | > 50 µM | > 50 µM | – | – | – | – | –
COC(=O)CCC[C@@H]1[C@H]2CCCN3CCC[C@H](CN1Cc1c[nH]c4ccc(Cl)cc14)[C@@H]23 | 17.9 µM | > 50 µM | > 50 µM | – | – | – | – | –
COC(=O)CCC[C@@H]1[C@H]2CCCN3CCC[C@H](CN1Cc1cn(C)c4ccccc14)[C@@H]23 | 43.4 µM | 15.2 µM | 42.8 µM | – | – | – | – | –
COC(=O)CCC[C@@H]1[C@H]2CCCN3CCC[C@H](CN1Cc1cn(Cc4ccccc4F)c4ccccc14)[C@@H]23 | 14.8 µM | 21.7 µM | 49.3 µM | – | – | – | – | –
CC[C@@]1(O)C(=O)OCc2c1cc1n(c2=O)Cc2cc3ccccc3nc2-1 [CAMPTOTHECIN] | 0.1 µM | 13.2 µM | 5.5 µM | – | – | – | – | –

Structure (SMILES) | IC50 (CNE-2) | IC50 (HepG2 [1]) | IC50 (A549) | Activity (HepG2 [2]) | T/C (HepG2 [3]) | Activity (HepG2 [4]) | Activity (HepG2 [5]) | inhibition [6]
COC(=O)CCC[C@@H]1[C@H]2CCCN3CCC[C@H](CN1Cc1c[nH]c4ccc(F)cc14)[C@@H]23 | > 50 µM | > 50 µM | > 50 µM | – | – | – | – | –
COC(=O)CCC[C@@H]1[C@H]2CCCN3CCC[C@H](CN1Cc1cn(Cc4c(Cl)cccc4Cl)c4ccccc14)[C@@H]23 | 6.7 µM | 8.5 µM | 3.7 µM | – | – | – | – | –
COC(=O)CCC[C@@H]1[C@H]2CCCN3CCC[C@H](CN1Cc1c[nH]c4ccc(OC)cc14)[C@@H]23 | > 50 µM | > 50 µM | > 50 µM | – | – | – | – | –
CCCCn1cc(CN2C[C@H]3CCCN4CCC[C@@H]([C@H]34)[C@H]2CCCC(=O)OC)c2ccccc21 | 8.6 µM | 6.2 µM | 42.8 µM | – | – | – | – | –
CCn1cc(CN2C[C@H]3CCCN4CCC[C@@H]([C@H]34)[C@H]2CCCC(=O)OC)c2ccccc21 | 19.4 µM | 12.8 µM | 37.4 µM | – | – | – | – | –
COC(=O)CCC[C@@H]1[C@H]2CCCN3CCC[C@H](CN1Cc1c(C(=O)OC)[nH]c4ccccc14)[C@@H]23 | 26.4 µM | > 50 µM | > 50 µM | – | – | – | – | –
COC(=O)CCC[C@@H]1[C@H]2CCCN3CCC[C@H](CN1Cc1cn(Cc4ccccc4)c4ccccc14)[C@@H]23 | 3.3 µM | 5.5 µM | 43.4 µM | – | – | – | – | Active
COC(=O)CCC[C@@H]1[C@H]2CCCN3CCC[C@H](CN1Cc1c[nH]c4ccccc14)[C@@H]23 | 12.1 µM | 36.5 µM | 27.8 µM | – | – | – | – | –
COC(=O)CCC[C@@H]1[C@H]2CCCN3CCC[C@H](CN1Cc1cn(Cc4ccc(Cl)cc4)c4ccccc14)[C@@H]23 | 4.6 µM | 6.5 µM | 5.2 µM | – | – | – | – | Active
COC(=O)CCC[C@@H]1[C@H]2CCCN3CCC[C@H](CN1Cc1c[nH]c4ccc(Br)cc14)[C@@H]23 | 20.2 µM | 31.8 µM | 39.9 µM | – | – | – | – | –
COC(=O)CCC[C@@H]1[C@H]2CCCN3CCC[C@H](CN1Cc1cn(Cc4c(Cl)cccc4Cl)c4ccc(F)cc14)[C@@H]23 | 9.3 µM | 18.4 µM | 39.8 µM | – | – | – | – | –
COC(=O)CCC[C@@H]1[C@H]2CCCN3CCC[C@H](CN1Cc1cn(CC4CC4)c4ccccc14)[C@@H]23 | 13.4 µM | 14.4 µM | 30.3 µM | – | – | – | – | –
COC(=O)CCC[C@@H]1[C@H]2CCCN3CCC[C@H](CN1Cc1cn(Cc4cccc(F)c4)c4ccccc14)[C@@H]23 | 12.1 µM | 12.1 µM | 42.3 µM | – | – | – | – | –
COC(=O)CCC[C@@H]1[C@H]2CCCN3CCC[C@H](CN1Cc1cn(Cc4ccc(C(F)(F)F)cc4)c4ccccc14)[C@@H]23 | 4.8 µM | 6.1 µM | 7.4 µM | – | – | – | – | –
OCCCC[C@@H]1[C@H]2CCCN3CCC[C@H](CN1Cc1cn(Cc4ccccc4)c4ccccc14)[C@@H]23 | 2.2 µM | 2.3 µM | 33.7 µM | – | – | – | – | Active
